Laboratory results published in ChEMBL document CHEMBL4350998, “Design, synthesis, and structure-activity relationship studies of l-amino alcohol derivatives as broad-spectrum antifungal agents” (Eur J Med Chem, 2019).
Converted amounts (≈) assume the structure as drawn.

Tests used:
Candida albicans [1] = experiment: Antifungal activity against Candida albicans CPCC 400523 assessed as inhibition of visible microbial growth by NCCLS protocol based method; type: functional
Candida albicans [2] = experiment: Antifungal activity against Candida albicans ATCC SC5314 assessed as inhibition of visible microbial growth by NCCLS protocol based method; type: functional
Procedure, shortened: (§1)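 Compounds dissolved in DMSO and serially diluted into growth medium. MIC was read as the lowest concentration that inhibited visible fungal growth.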

Cryptococcus neoformans = experiment: Antifungal activity against Cryptococcus neoformans CGMCC 2.3161 assessed as inhibition of visible microbial growth by NCCLS protocol based method; type: functional; procedure, shortened: as §1
Candida tropicalis = experiment: Antifungal activity against Candida tropicalis CGMCC 2.3739 assessed as inhibition of visible microbial growth by NCCLS protocol based method; type: functional; procedure, shortened: as §1
Aspergillus fumigatus = experiment: Antifungal activity against Aspergillus fumigatus CGMCC 3.7795 assessed as inhibition of visible microbial growth by NCCLS protocol based method; type: functional; procedure, shortened: as §1
Candida albicans [3] = experiment: Antifungal activity against fluconazole-resistant Candida albicans Strain 17# assessed as inhibition of visible microbial growth by NCCLS protocol based method; type: functional
Procedure, shortened: (§2)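 Broth dilution MIC against clinical fluconazole-resistant C. albicans isolates from AIDS patients. Compounds dissolved in DMSO and serially diluted into growth medium. MIC was taken as the lowest concentration that inhibits visible fungal growth. Fluconazole and itraconazole served as positive controls.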

Candida albicans [4] = experiment: Antifungal activity against fluconazole-resistant Candida albicans Strain CaR assessed as inhibition of visible microbial growth by NCCLS protocol based method; type: functional; procedure, shortened: as §2
[5] = biological target: T1, Lanosterol 14-alpha demethylase (Candida albicans (strain SC5314 / ATCC MYA-2876) (Yeast), UniProt P10613); experiment: Inhibition of CYP51 in Candida albicans ATCC SC5314 assessed as ergosterol level at 0.13 ug/ml incubated for 16 hrs by GC/MS analysis (reference value: 100%); set-up: scale not given: the % may be the effect or the level left; conditions: candida albicans sc5314, 16 h
T1 sequence (P10613 whole entry): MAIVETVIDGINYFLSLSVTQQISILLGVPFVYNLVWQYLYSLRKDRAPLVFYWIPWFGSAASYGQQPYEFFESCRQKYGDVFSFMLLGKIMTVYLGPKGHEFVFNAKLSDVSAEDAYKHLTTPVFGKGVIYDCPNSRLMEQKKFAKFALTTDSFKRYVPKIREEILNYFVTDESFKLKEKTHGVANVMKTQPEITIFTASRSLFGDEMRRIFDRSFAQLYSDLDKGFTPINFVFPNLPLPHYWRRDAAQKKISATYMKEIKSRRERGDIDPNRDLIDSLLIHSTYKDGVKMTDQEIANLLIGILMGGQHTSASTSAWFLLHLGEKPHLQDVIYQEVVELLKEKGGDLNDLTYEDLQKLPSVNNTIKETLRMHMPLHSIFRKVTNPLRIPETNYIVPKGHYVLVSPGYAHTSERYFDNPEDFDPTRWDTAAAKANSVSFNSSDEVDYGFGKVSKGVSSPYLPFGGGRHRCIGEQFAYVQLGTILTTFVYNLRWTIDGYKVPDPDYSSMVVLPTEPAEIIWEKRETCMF

[6] = biological target: T1, Lanosterol 14-alpha demethylase; experiment: Inhibition of CYP51 in Candida albicans ATCC SC5314 assessed as ergosterol level at 0.5 ug/ml incubated for 16 hrs by GC/MS analysis (reference value: 100%); set-up: scale not given: the % may be the effect or the level left; conditions: candida albicans sc5314, 16 h
[7] = biological target: T1, Lanosterol 14-alpha demethylase; experiment: Inhibition of CYP51 in Candida albicans ATCC SC5314 assessed as ergosterol level at 2 ug/ml incubated for 16 hrs by GC/MS analysis (reference value: 100%); set-up: scale not given: the % may be the effect or the level left; conditions: candida albicans sc5314, 16 h
[8] = biological target: T1, Lanosterol 14-alpha demethylase; experiment: Inhibition of CYP51 in Candida albicans ATCC SC5314 assessed as ergosterol level at 8 ug/ml incubated for 16 hrs by GC/MS analysis (reference value: 100%); set-up: scale not given: the % may be the effect or the level left; conditions: candida albicans sc5314, 16 h
[9] = biological target: T1, Lanosterol 14-alpha demethylase; experiment: Inhibition of CYP51 in Candida albicans ATCC SC5314 assessed as obtusifoliol level at 0.13 ug/ml incubated for 16 hrs by GC/MS analysis (reference value: 0%); set-up: scale not given: the % may be the effect or the level left; conditions: candida albicans sc5314, 16 h
[10] = biological target: T1, Lanosterol 14-alpha demethylase; experiment: Inhibition of CYP51 in Candida albicans ATCC SC5314 assessed as obtusifoliol level at 0.5 ug/ml incubated for 16 hrs by GC/MS analysis (reference value: 0%); set-up: scale not given: the % may be the effect or the level left; conditions: candida albicans sc5314, 16 h
[11] = biological target: T1, Lanosterol 14-alpha demethylase; experiment: Inhibition of CYP51 in Candida albicans ATCC SC5314 assessed as obtusifoliol level at 2 ug/ml incubated for 16 hrs by GC/MS analysis (reference value: 0%); set-up: scale not given: the % may be the effect or the level left; conditions: candida albicans sc5314, 16 h
[12] = biological target: T1, Lanosterol 14-alpha demethylase; experiment: Inhibition of CYP51 in Candida albicans ATCC SC5314 assessed as obtusifoliol level at 8 ug/ml incubated for 16 hrs by GC/MS analysis (reference value: 0%); set-up: scale not given: the % may be the effect or the level left; conditions: candida albicans sc5314, 16 h
[13] = biological target: T1, Lanosterol 14-alpha demethylase; experiment: Inhibition of CYP51 in Candida albicans ATCC SC5314 assessed as lanosterol level at 0.13 ug/ml incubated for 16 hrs by GC/MS analysis (reference value: 0%); set-up: scale not given: the % may be the effect or the level left; conditions: candida albicans sc5314, 16 h
[14] = biological target: T1, Lanosterol 14-alpha demethylase; experiment: Inhibition of CYP51 in Candida albicans ATCC SC5314 assessed as lanosterol level at 0.5 ug/ml incubated for 16 hrs by GC/MS analysis (reference value: 0%); set-up: scale not given: the % may be the effect or the level left; conditions: candida albicans sc5314, 16 h
[15] = biological target: T1, Lanosterol 14-alpha demethylase; experiment: Inhibition of CYP51 in Candida albicans ATCC SC5314 assessed as lanosterol level at 2 ug/ml incubated for 16 hrs by GC/MS analysis (reference value: 0%); set-up: scale not given: the % may be the effect or the level left; conditions: candida albicans sc5314, 16 h
[16] = biological target: T1, Lanosterol 14-alpha demethylase; experiment: Inhibition of CYP51 in Candida albicans ATCC SC5314 assessed as lanosterol level at 8 ug/ml incubated for 16 hrs by GC/MS analysis (reference value: 0%); set-up: scale not given: the % may be the effect or the level left; conditions: candida albicans sc5314, 16 h
[17] = biological target: T1, Lanosterol 14-alpha demethylase; experiment: Inhibition of CYP51 in Candida albicans ATCC SC5314 assessed as eburicol level at 0.13 ug/ml incubated for 16 hrs by GC/MS analysis (reference value: 0%); set-up: scale not given: the % may be the effect or the level left; conditions: candida albicans sc5314, 16 h
[18] = biological target: T1, Lanosterol 14-alpha demethylase; experiment: Inhibition of CYP51 in Candida albicans ATCC SC5314 assessed as eburicol level at 0.5 ug/ml incubated for 16 hrs by GC/MS analysis (reference value: 0%); set-up: scale not given: the % may be the effect or the level left; conditions: candida albicans sc5314, 16 h
[19] = biological target: T1, Lanosterol 14-alpha demethylase; experiment: Inhibition of CYP51 in Candida albicans ATCC SC5314 assessed as eburicol level at 2 ug/ml incubated for 16 hrs by GC/MS analysis (reference value: 0%); set-up: scale not given: the % may be the effect or the level left; conditions: candida albicans sc5314, 16 h
[20] = biological target: T1, Lanosterol 14-alpha demethylase; experiment: Inhibition of CYP51 in Candida albicans ATCC SC5314 assessed as eburicol level at 8 ug/ml incubated for 16 hrs by GC/MS analysis (reference value: 0%); set-up: scale not given: the % may be the effect or the level left; conditions: candida albicans sc5314, 16 h
[21] = Cytotoxicity in human A549 cells assessed as reduction in cell viability at 0.08 uM/L incubated for 24 hrs by MTT assay relative to control; type: cell-based; conditions: read-out: INH
Procedure, shortened: (§3)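 A549 cells were seeded at 3000 cells/well and preincubated for 16 h at 37 °C, 5% CO2. Medium was then replaced with fresh medium holding compound (DMSO stock diluted to final 0.08, 0.4, 2.0, 10 or 50 μM/L). Exposure lasted 24 h at 37 °C, 5% CO2, followed by MTT for 4 h and absorbance at 490 nm. Results are given as % inhibition.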

[22] = Cytotoxicity in human A549 cells assessed as reduction in cell viability at 0.40 uM/L incubated for 24 hrs by MTT assay relative to control; type: cell-based; conditions: read-out: INH; procedure, shortened: as §3
[23] = Cytotoxicity in human A549 cells assessed as reduction in cell viability at 2 uM/L incubated for 24 hrs by MTT assay relative to control; type: cell-based; conditions: read-out: INH; procedure, shortened: as §3
[24] = Cytotoxicity in human A549 cells assessed as reduction in cell viability at 10 uM/L incubated for 24 hrs by MTT assay relative to control; type: cell-based; conditions: read-out: INH; procedure, shortened: as §3
[25] = Cytotoxicity in human A549 cells assessed as reduction in cell viability at 50 uM/L incubated for 24 hrs by MTT assay relative to control; type: cell-based; conditions: read-out: INH; procedure, shortened: as §3
[26] = Stability in human plasma assessed as parent compound remaining at 100 uM after 60 mins LC/MS/MS analysis relative to control; type: ADME, cell-free; conditions: read-out: Stability
Procedure, shortened: (§4)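 Thawed human plasma was cleared at 4000 rpm and spiked from a 100 μM dosing solution to a final 2 μM, in duplicate, at 37 °C. Propantheline served as positive control. Sampling at 0, 10, 30, 60 and 120 min into ACN/MeOH stop solution with tolbutamide and labetalol internal standards. After centrifugation, supernatant was diluted with water and run by LC/MS/MS. % remaining was taken from the analyte/IS peak-area ratio, with no standard curve.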

[27] = Stability in human plasma assessed as parent compound remaining at 100 uM after 120 mins LC/MS/MS analysis relative to control; type: ADME, cell-free; conditions: read-out: Stability; procedure, shortened: as §4
[28] = biological target: T1, Lanosterol 14-alpha demethylase; experiment: Inhibition of CYP51 in Candida albicans ATCC SC5314 assessed as change in sterol components incubated for 16 hrs by GC/MS analysis; conditions: candida albicans sc5314, 16 h
Candida albicans [29] = experiment: Antifungal activity against Candida albicans SC5314; type: functional

Compound	MIC (Candida albicans [1]) [µg/mL]	MIC (Candida albicans [2]) [µg/mL]	MIC (Cryptococcus neoformans) [µg/mL]	MIC (Candida tropicalis) [µg/mL]	MIC (Aspergillus fumigatus) [µg/mL]	MIC (Candida albicans [3]) [µg/mL]	MIC (Candida albicans [4]) [µg/mL]	Activity [5] [%]	Activity [6] [%]	Activity [7] [%]	Activity [8] [%]	Activity [9] [%]	Activity [10] [%]	Activity [11] [%]	Activity [12] [%]	Activity [13] [%]	Activity [14] [%]	Activity [15] [%]	Activity [16] [%]	Activity [17] [%]	also measured
CC[C@H](C)[C@@H](Cn1ccnc1)NC(=O)c1ccc(-c2ccccc2F)cc1F	0.06	< 0.03	1	< 0.03	2	2	8	98	36	6.5	0	0	12.2	23.8	31.3	2	21	20	23.8	0	Activity [18]: 30.8%; Activity [19]: 49.7%; Activity [20]: 44.9%; cytotoxicity at 24 h, 0.08 µM [21]: 5.4%; cytotoxicity at 24 h, 0.4 µM [22]: 6.6%; cytotoxicity at 24 h, 2 µM [23]: 7.3%; cytotoxicity at 24 h, 10 µM [24]: 8.3%; cytotoxicity at 24 h, 50 µM [25]: 13.9%; remaining at 1 h, 100 µM [26]: 114%; remaining at 2 h, 100 µM [27]: 92.6%
OC(Cn1cncn1)(Cn1cncn1)c1ccc(F)cc1F [FLUCONAZOLE]	1	0.5	4	1	> 64	> 64	> 64	97.7	90.1	17.2	0	0	0	17.7	37.2	2.3	9.9	28	22.9	0	Activity [18]: 0%; Activity [19]: 37.1%; Activity [20]: 39.9%; Activity [28]: Dose-dependent effect
CC(C)OC(=O)C(Cn1ccnc1)NC(=O)c1ccc(-c2ccccc2)cc1 (stereo not given)	0.25	< 0.03	2	< 0.06	> 64	–	–	–	–	–	–	–	–	–	–	–	–	–	–	–	MIC (Candida albicans [29]): 0.03 µg/mL (≈ 0.0795 µM)
